{"source": "paper PMC10442107", "about": "(Hepatology (Baltimore, Md.), 2023)", "key": {"[1]": {"conditions": "compared with levels in BDL mice of the current study; cited from earlier work"}, "ileal ASBT": {"target": "T1, ileal ASBT (Mus musculus, UniProt P70172)", "T1 sequence (P70172 1-348)": "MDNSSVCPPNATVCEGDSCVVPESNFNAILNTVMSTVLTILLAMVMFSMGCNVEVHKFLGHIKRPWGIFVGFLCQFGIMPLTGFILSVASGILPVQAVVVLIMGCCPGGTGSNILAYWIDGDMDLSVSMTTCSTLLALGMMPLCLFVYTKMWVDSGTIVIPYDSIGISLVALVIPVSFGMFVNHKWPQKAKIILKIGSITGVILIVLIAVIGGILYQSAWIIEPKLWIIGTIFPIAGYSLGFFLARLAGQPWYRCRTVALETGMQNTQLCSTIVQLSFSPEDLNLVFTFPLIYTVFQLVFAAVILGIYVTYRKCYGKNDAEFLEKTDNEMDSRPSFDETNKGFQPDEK", "assay": "Pharmacodynamic study in normal wild-type C57BL/6N mice", "assay_type": "in vivo", "procedure,_shortened": "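Adult C57BL/6N mice (13–14 weeks) were gavaged daily for 8 days with the test compound at 3 or 10 mg/kg/d or with vehicle (0.5% CMC + 0.1% Tween 80). Feces were collected between days 6 and 7 and urine 2 h after the day-8 terminal dose. Total bile acids were measured with commercial kits and compared with vehicle by 1-way ANOVA with Dunnett post hoc test.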"}, "[2]": {"assay": "Oral pharmacokinetic profile of A3907 and A3309 in BDL mice", "assay_type": "in vivo, mouse", "procedure,_shortened": "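Adult male C57BL/6 mice with bile duct ligation received the test compound or a gut-restricted ASBT inhibitor by mouth at 3 or 10 mg/kg once daily for 7 days. Plasma exposure was profiled and set against normal wild-type mice dosed under the same conditions.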"}, "BDL mice": {"test_system": "BDL mice", "assay": "Bile duct ligation", "assay_type": "in vivo, mouse", "conditions": "3 mg/kg/d", "procedure,_shortened": "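Male mice on a C57BL/6J background, age-matched, underwent bile duct ligation. Oral gavage dosing started 3 days after surgery and continued once daily for 11 days, with the comparator ASBT inhibitor at 3 mg/kg. Blood for serum biochemistry was taken by cardiac puncture at sacrifice. RNAseq was run on RNA from terminal liver samples (15 mg fresh tissue).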"}, "[3]": {"conditions": "pediatric, cited from earlier work"}, "Mdr2 −/− mice": {"test_system": "Mdr2 −/− mice", "conditions": "cited from earlier work"}, "[4]": {"conditions": "11 days, A3907 vs A3309 comparison"}, "[5]": {"conditions": "progressive familial intrahepatic cholestasis"}}, "note": "Like-named read-outs stand apart in the source and are kept apart here."}
{"smiles": "CCCCC1(CCCC)CN(c2ccccc2)c2cc(SC)c(OCC(=O)N[C@@H](C(=O)NCC(=O)O)c3ccccc3)cc2S(=O)(=O)C1", "note": "[A3309]", "values": [{"measurement": "systemic exposure in humans at the therapeutically relevant dose", "setting": "[1]", "value": "several-fold lower than levels demonstrating signs of efficacy in BDL mice"}, {"measurement": "urine BA levels", "setting": "ileal ASBT; normal mice, oral 3 and 10 mg/kg/d, 2 hours after dose on day 8", "value": "did not change"}, {"measurement": "fecal BA levels", "setting": "ileal ASBT; normal nonfasted mice, oral 3 and 10 mg/kg/d once daily for 7 days, vs vehicle", "value": "significant elevation of fecal BA levels"}, {"measurement": "serum levels compared with A3907", "setting": "[2]; BDL mice, 3 or 10 mg/kg oral daily", "value": "significantly lower than A3907"}, {"measurement": "plasma exposure in BDL mice relative to normal WT mice", "setting": "[2]; same experimental conditions, WT data not shown", "value": "~ 6 fold"}, {"measurement": "serum and biliary BAs levels", "setting": "BDL mice; [4]", "value": "attenuated BA levels in a nonsignificant fashion"}, {"measurement": "urinary BA excretion", "setting": "BDL mice; [4]", "value": "induced urinary BA excretion to some extent"}, {"measurement": "number of dysregulated hepatic genes normalized", "setting": "BDL mice; liver RNAseq, of 5790 DEGs vs sham", "value": 15}]}
{"smiles": "CCCCC1(CCCC)CN(c2ccccc2)c2cc(SC)c(OCC(=O)N[C@@H](C(=O)N[C@@H](CC)C(=O)O)c3ccc(O)cc3)cc2S(=O)(=O)N1", "note": "[A4250, odevixibat]", "values": [{"measurement": "BA load", "setting": "[3]; [5]", "value": "reduced"}, {"measurement": "pruritus", "setting": "[3]; [5]", "value": "decreased"}, {"measurement": "BA levels in serum and bile", "setting": "Mdr2 −/− mice", "value": "reduced"}, {"measurement": "cholestatic liver disease", "setting": "Mdr2 −/− mice", "value": "improved"}]}
{"smiles": "CCCCC1(CCCC)CS(=O)(=O)c2ccc(N(C)C)cc2[C@@H](c2ccc(OCCCC[N+]34CCN(CC3)CC4)cc2)[C@H]1O", "note": "[SC-435]", "values": [{"measurement": "BA levels in serum and bile", "setting": "Mdr2 −/− mice", "value": "reduced"}, {"measurement": "cholestatic liver disease", "setting": "Mdr2 −/− mice", "value": "improved"}]}
{"smiles": "CCCCC1(CCCC)CS(=O)(=O)c2ccc(N(C)C)cc2[C@@H](c2ccc(OCc3ccc(C[N+]45CCN(CC4)CC5)cc3)cc2)[C@H]1O", "note": "[maralixibat]", "values": [{"measurement": "BA load", "setting": "[3]; Alagille syndrome", "value": "reduced"}, {"measurement": "pruritus", "setting": "[3]; Alagille syndrome", "value": "decreased"}]}
